Activity, fold change (FC) and inhibition data for one molecule are collected here from ChEMBL document CHEMBL3808312, “Bioactive Constituents of Glycyrrhiza uralensis (Licorice): Discovery of the Effective Components of a Traditional Herbal Medicine” (J Nat Prod, 2016).

In data set [1] the test system is Mus musculus. The data set is described as follows: Hepatoprotective activity in C57BL/6J mouse assessed as prevention of CCL4-induced severe hepatic lesions at 5 mg/kg, ip administered qd for 3 days followed by CCL4 addition at 3 hrs post last dose measured after 24 hrs by hematoxylin-eosin staining. The data set is classed as functional, organism-based. The procedure, abridged: (§1)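 Seven-week-old male C57BL/6J mice, n = 10/group, given compound in corn oil (0.5 or 1 mg/mL) at 5 or 10 mg/kg ip once daily for 3 days. CCl4 at 200 μL/kg ip (2% v/v in corn oil) given 3 h after the last dose. Sacrifice at 24 h. Serum ALT/AST measured; liver GSH by GSH/GSSG kit normalized to BCA protein; left lobe H&E stained and scored blind at 4× and 20×.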

For data set [2], the target named is T1, Nuclear factor erythroid 2-related factor 2 (Homo sapiens) (UniProt Q16236).
T1 sequence (whole entry): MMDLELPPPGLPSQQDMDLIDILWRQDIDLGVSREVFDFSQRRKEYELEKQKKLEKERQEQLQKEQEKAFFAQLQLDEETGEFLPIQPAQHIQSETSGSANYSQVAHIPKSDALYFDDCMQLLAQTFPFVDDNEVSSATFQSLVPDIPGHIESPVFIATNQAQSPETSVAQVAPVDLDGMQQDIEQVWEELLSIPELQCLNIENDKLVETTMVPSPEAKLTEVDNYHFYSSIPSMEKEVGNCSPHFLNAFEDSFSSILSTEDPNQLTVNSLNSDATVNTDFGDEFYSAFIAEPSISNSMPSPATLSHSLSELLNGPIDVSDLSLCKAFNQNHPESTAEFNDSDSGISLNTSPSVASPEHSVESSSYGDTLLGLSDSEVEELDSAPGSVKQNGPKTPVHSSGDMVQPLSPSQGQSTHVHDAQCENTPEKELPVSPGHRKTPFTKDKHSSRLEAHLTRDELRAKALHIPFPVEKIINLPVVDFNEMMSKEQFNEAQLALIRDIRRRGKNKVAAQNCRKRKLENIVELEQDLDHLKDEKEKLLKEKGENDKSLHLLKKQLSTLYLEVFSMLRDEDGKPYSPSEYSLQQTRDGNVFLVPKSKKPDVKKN
The data set is described as follows: Activation of NRF2 transcription in human HepG2C8 cells at 40 uM after 6 hrs by luciferase reporter gene assay relative to control. The format is cell-based. The procedure, abridged: (§2)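 Luciferase reporter in HepG2C8 cells, which are HepG2 stably transfected with an Nrf2 luciferase reporter and grown in MEM. Screened at 10 μM, with dose-response over 2.5−40 μM. Activity expressed as fold of control. tBHQ positive control.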
(In general: A reporter such as luciferase makes a cellular process visible.)

Data set [3] deals with T1, Nuclear factor erythroid 2-related factor 2 (Homo sapiens). The data set is described as follows: Activation of NRF2 transcription in human HepG2C8 cells at 10 uM after 6 hrs by luciferase reporter gene assay relative to control. The data set is classed as cell-based. The procedure, abridged: as §2
The subject of data set [4] is Mus musculus. The data set is described as follows: In vivo NRF2 activation in ip dosed C57BL/6J mouse assessed as increase in liver transcription of NQO-1 administered as qd for 3 days measured 3 hrs post last dose by qRT-PCR analysis. The format is functional, organism-based. In a few lines: (§3)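 Male C57BL/6J mice given compound in corn oil at 5 or 10 mg/kg ip for three consecutive days; controls received corn oil. Liver harvested 3 h after final dose. HO-1 and NQO-1 mRNA measured by qRT-PCR with mouse primers. Nrf2 and HO-1 protein measured by Western blot (20 μg, 10% SDS-PAGE, ECL).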
In general terms: Real-time PCR tracks product formation cycle by cycle.

Data set [5] has as its target T2, Tyrosinase (Homo sapiens) (UniProt P14679).
T2 sequence (whole entry): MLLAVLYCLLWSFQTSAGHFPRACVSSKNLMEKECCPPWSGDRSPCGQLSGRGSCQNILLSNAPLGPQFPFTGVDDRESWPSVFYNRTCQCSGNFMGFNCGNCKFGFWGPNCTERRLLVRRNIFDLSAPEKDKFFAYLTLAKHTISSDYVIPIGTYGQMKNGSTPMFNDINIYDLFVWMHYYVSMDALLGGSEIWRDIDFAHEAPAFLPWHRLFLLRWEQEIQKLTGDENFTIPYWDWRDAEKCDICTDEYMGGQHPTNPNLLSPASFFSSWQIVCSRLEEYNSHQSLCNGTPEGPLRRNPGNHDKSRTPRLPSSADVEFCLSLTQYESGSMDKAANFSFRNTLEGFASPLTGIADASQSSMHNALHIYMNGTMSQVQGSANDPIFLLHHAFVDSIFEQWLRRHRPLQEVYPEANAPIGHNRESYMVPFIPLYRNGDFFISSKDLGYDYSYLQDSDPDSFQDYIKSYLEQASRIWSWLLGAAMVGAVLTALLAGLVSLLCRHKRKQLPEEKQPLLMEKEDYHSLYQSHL
The data set can be described thus: Inhibition of tyrosinase (unknown origin) using L-tyrosine as substrate assessed as oxidation of L-tyrosine at 20 uM after 15 mins. In a few lines: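 Tyrosinase at 333 U/mL (stock) in 45 mM sodium phosphate, pH 6.6, with 2 mM L-tyrosine (stock). Incubated 37 °C for 15 min; oxidation read at 492 nm. Screened at 20 μM; dose-response for IC50. Glyasperin C positive control.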

For the next data set, the system named is HepG2. The data set can be described thus: Toxicity in human HepG2 cells at 20 to 40 uM. The format is cell-based. Conditions: hepg2, 40 µM.
Data set [6] deals with T1, Nuclear factor erythroid 2-related factor 2 (Homo sapiens). The data set is described as follows: Activation of NRF2 in human HepG2 cells assessed as induction of NQO-1 transcription by RT-PCR analysis. The format is cell-based. In a few lines:
(§4)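 HepG2 cells treated with or without compound. HO-1 and NQO1 transcripts measured by RT-PCR after total RNA extraction and reverse transcription, amplified against β-actin with human primers. For protein, 20 μg lysate (RIPA) separated on 10% SDS-PAGE, blotted to PVDF, probed with antibodies to Nrf2, HO-1, NQO-1 and β-actin, and detected by ECL.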

Data set [7] relates to Mus musculus. The data set is described as follows: Hepatoprotective activity in ip dosed C57BL/6J mouse assessed as reduction in CCL4-induced serum AST level administered qd for 3 days followed by CCL4 addition at 3 hrs post last dose measured after 24 hrs. The format is functional, organism-based. In a few lines: as §1
The target of data set [8] is T1, Nuclear factor erythroid 2-related factor 2 (Homo sapiens). The data set can be described thus: Activation of NRF2 transcription in human HepG2C8 cells after 6 hrs by luciferase reporter gene assay. The data set is classed as cell-based. In a few lines: as §2
Data set [9] relates to Mus musculus. The data set can be described thus: In vivo increase in HO-1 levels in C57BL/6J mouse liver at 5 to 10 mg/kg, ip qd administered for 3 days measured 3 hrs post last dose by Western blot analysis. The data set is classed as functional, organism-based. In a few lines:
as §3
(A western blot detects proteins with antibodies after separation by electrophoresis.)

In data set [10] the test system is Mus musculus. The data set can be described thus: Hepatoprotective activity in ip dosed C57BL/6J mouse assessed as reduction in CCL4-induced serum ALT level administered qd for 3 days followed by CCL4 addition at 3 hrs post last dose measured after 24 hrs. The data set is classed as functional, organism-based. In a few lines: as §1
The subject of data set [11] is Mus musculus. The data set can be described thus: In vivo NRF2 activation in ip dosed C57BL/6J mouse assessed as increase in liver transcription of HO-1 administered as qd for 3 days measured 3 hrs post last dose by qRT-PCR analysis. The format is functional, organism-based. The procedure, abridged: as §3
Data set [12] addresses T1, Nuclear factor erythroid 2-related factor 2 (Homo sapiens). The data set can be described thus: Activation of NRF2 transcription in human HepG2C8 cells at 20 uM after 6 hrs by luciferase reporter gene assay relative to control. The data set is classed as cell-based. The procedure, abridged:
as §2

Another data set relates to Influenza A virus. The data set is described as follows: Antiviral activity against Influenza A virus A/WSN/33(H1N1) infected in MDCK cells at 100 uM preincubated with virus for 15 mins followed by cells addition measured at 36 hrs post infection. The format is functional, A/WSN/1933(H1N1). In a few lines:
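MDCK canine kidney cells grown in DMEM and infected with influenza A/WSN/33 (H1N1). Compounds screened at 100 μM. Oseltamivir phosphate served as the positive control.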

Data set [13] has as its system Mus musculus. The data set is described as follows: Hepatoprotective activity in C57BL/6J mouse assessed as attenuation of CCL4-mediated GSH level depletion measured as GSH level […] of protein at 10 mg/kg, ip administered qd for 3 days followed by CCL4 addition at 3 hrs post last dose measured after 24 hrs by GSH/GSSG assay (reference value: 0.86 +/- 0.38 nmol). The data set is classed as functional. The procedure, abridged:
as §1

Data set [14] has as its system Mus musculus. The data set can be described thus: In vivo increase in NRF2 levels in C57BL/6J mouse liver at 5 to 10 mg/kg, ip qd administered for 3 days measured 3 hrs post last dose by Western blot analysis. The data set is classed as functional, organism-based. In a few lines: as §3
Data set [15] concerns Mus musculus. The data set can be described thus: Hepatoprotective activity in C57BL/6J mouse assessed as attenuation of CCL4-mediated GSH level depletion measured as GSH level […] of protein at 5 mg/kg, ip administered qd for 3 days followed by CCL4 addition at 3 hrs post last dose measured after 24 hrs by GSH/GSSG assay (reference value: 0.86 +/- 0.38 nmol). The data set is classed as functional. In a few lines: as §1

Data set [16] has as its target T1, Nuclear factor erythroid 2-related factor 2 (Homo sapiens). The data set is described as follows: Activation of NRF2 in human HepG2 cells assessed as induction of HO-1 transcription by RT-PCR analysis. The format is cell-based. The procedure, abridged:
as §4

Data set [17] has the same target. The data set is described as follows: Activation of NRF2 in human HepG2 cells by Western blot analysis. The data set is classed as cell-based. In a few lines:
as §4

For data set [18] the target is unchanged. The data set can be described thus: Activation of NRF2 in human HepG2 cells assessed as upregulation of HO-1 level by Western blot analysis. The data set is classed as cell-based. The procedure, abridged:
as §4

Activity calls are given as the source filed them. The rule behind the calls is not given here. A value given as a limit tells only on which side of the number the result lay.

As for `COc1cc(O)ccc1/C=C/C(=O)c1ccc(O)cc1` [ECHINATIN], the outcome in the data set on Mus musculus [1], in the data set with Mus musculus [9] and in the data set with Mus musculus [14] was Active. The fold change (FC) stood at 4.3 in data set [2], 5.46 in data set [3] and 6.8 in data set [12]. Besides, the Activity result is “Dose-dependent effect” with Mus musculus [4]; “Toxic” with HepG2; “Dose-dependent effect” in [6]; “Dose-dependent effect” in the data set with Mus musculus [7]; “Dose-dependent effect” in data set [8]; “Dose-dependent effect” in the data set with Mus musculus [10]. Further, the Activity entry is “Dose-dependent effect” with Mus musculus [11]; over 30% in the data set with Influenza A virus; 2.58 nmol with Mus musculus [13]; 2.42 nmol in the data set with Mus musculus [15]; “Dose-dependent effect” in data set [16]; “Dose-dependent effect” in data set [17]. Moreover, the Activity entry in data set [18] was “Dose-dependent effect”. Also, the inhibition entry in [5] is “Active”.
